pIC50: −log10 of the molar value. Activity calls are given as the source filed them. The rule behind the calls is not given here.
How the values were obtained:
[1] = target: T1, Isocitrate dehydrogenase [NADP] cytoplasmic (Homo sapiens, UniProt O75874, R132C); test: (§1) Inhibition of recombinant human C-terminal His8-tagged IDH1 R132C mutant expressed in Escherichia coli BL21 assessed as reduction in NADPH consumption using alpha-ketoglutarate as substrate preincubated for 60 mins followed by substrate addition and measured for 60 mins in presence of NADPH by diaphorase/resazurin-based fluorescence assay
T1 sequence (O75874 2-414 R132C limits assumed): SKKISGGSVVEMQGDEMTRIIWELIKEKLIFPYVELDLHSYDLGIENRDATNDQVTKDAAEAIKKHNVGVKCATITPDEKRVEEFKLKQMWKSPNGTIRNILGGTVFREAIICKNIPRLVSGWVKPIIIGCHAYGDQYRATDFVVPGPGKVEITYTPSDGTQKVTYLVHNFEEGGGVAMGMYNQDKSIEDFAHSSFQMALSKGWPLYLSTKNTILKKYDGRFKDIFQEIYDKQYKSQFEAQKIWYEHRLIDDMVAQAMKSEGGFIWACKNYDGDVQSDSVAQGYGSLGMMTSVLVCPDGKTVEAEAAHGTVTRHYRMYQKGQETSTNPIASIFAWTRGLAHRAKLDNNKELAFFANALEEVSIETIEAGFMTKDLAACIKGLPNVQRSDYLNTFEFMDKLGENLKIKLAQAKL

[2] = target: Isocitrate dehydrogenase [NADP] cytoplasmic (Homo sapiens, UniProt O75874, R132H); test: as §1, with “R132H” for “R132C”, “addition” for “addition and”, “diaphorase/resazurin-based” for “diaphorase/resazurin-based fluorescence”
Isocitrate dehydrogenase [NADP] cytoplasmic (Homo sapiens, UniProt O75874, R132H), sequence (O75874 2-414 R132H limits assumed): as the sequence (O75874 2-414 R132C limits assumed) above, with C131H counted along it

[3] = target: T1, Isocitrate dehydrogenase [NADP] cytoplasmic; test: Inhibition of IDH1 R132C mutant in human HT1080 cells assessed as reduction in 2-HG production incubated with compound for 48 hrs by D2HG assay kit based fluorescence assay; type: cell-based
[4] = Clearance in ICR mouse at 1 mg/kg, iv measured upto 24 hrs by LCMS analysis; type: ADME, organism-based; conditions: in vivo
Procedure, shortened: (§2)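 Male ICR mice (6-8 weeks, 20-25 g), nine animals, dosed 1 mg/kg by slow intravenous injection or 5 mg/kg orally. Blood sampled into EDTA at 5 min (iv only), 15 min, 30 min, 1, 2, 4, 8 and 24 h. Plasma stored at -20 °C, prepared by acetonitrile protein precipitation with dexamethasone internal standard, and analysed for parent compound. Values are means of three replicates.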

[5] = Volume of distribution at steady state in ICR mouse at 1 mg/kg, iv measured upto 24 hrs by LCMS analysis; type: ADME, organism-based; conditions: in vivo, read-out: Vdss; procedure, shortened: as §2
[6] = Half life in ICR mouse at 1 mg/kg, iv measured upto 24 hrs by LCMS analysis; type: ADME, organism-based; conditions: in vivo; procedure, shortened: as §2
[7] = AUC in ICR mouse at 1 mg/kg, iv measured upto 24 hrs by LCMS analysis; type: ADME, organism-based; design: time < 24 hr, dose 1 mg/kg, route intravenous; conditions: in vivo; procedure, shortened: as §2
[8] = Cmax in ICR mouse at 5 mg/kg, po measured upto 24 hrs by LCMS analysis; type: ADME, organism-based; design: dose 5 mg/kg, route oral; conditions: in vivo; procedure, shortened: as §2
[9] = Half life in ICR mouse at 5 mg/kg, po measured upto 24 hrs by LCMS analysis; type: ADME, organism-based; conditions: in vivo; procedure, shortened: as §2
[10] = AUC in ICR mouse at 5 mg/kg, po measured upto 24 hrs by LCMS analysis; type: ADME, organism-based; design: dose 5 mg/kg, time < 24 hr, route oral; conditions: in vivo; procedure, shortened: as §2
[11] = Oral bioavailability in ICR mouse at 5 mg/kg measured upto 24 hrs by LCMS analysis; type: ADME, organism-based; conditions: ICR, in vivo; procedure, shortened: as §2
[12] = target: Isocitrate dehydrogenase [NADP] cytoplasmic (Homo sapiens, UniProt O75874); test: as §1, with “of wild type” for “of”, “IDH1” for “IDH1 R132C mutant”, “in NADP” for “in NADPH”, “using DL-isocitrate” for “using alpha-ketoglutarate”, “of NADP” for “of NADPH”
Isocitrate dehydrogenase [NADP] cytoplasmic (Homo sapiens, UniProt O75874), sequence (O75874 whole entry): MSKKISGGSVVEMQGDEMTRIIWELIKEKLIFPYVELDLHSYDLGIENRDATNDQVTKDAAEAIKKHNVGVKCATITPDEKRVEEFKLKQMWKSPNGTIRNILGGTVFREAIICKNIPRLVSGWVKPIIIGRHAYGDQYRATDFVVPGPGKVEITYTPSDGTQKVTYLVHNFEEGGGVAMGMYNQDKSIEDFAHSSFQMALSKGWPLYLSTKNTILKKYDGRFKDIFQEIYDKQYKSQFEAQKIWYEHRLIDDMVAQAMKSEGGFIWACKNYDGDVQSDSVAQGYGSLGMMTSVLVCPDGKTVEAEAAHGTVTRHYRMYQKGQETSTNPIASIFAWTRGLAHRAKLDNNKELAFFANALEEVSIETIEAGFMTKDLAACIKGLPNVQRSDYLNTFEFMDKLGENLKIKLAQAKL

[13] = tested on: Isocitrate dehydrogenase [NADP] cytoplasmic (Homo sapiens), O75874 [R132H]; test: Inhibition of human IDH1 R132H mutant transfected in GL261 cells assessed as reduction in 2-HG production at 100 nM incubated with compound for 48 hrs by D2HG assay kit based fluorescence assay; type: cell-based
Isocitrate dehydrogenase [NADP] cytoplasmic (Homo sapiens), O75874 [R132H], sequence (O75874 whole entry R132H): as the sequence (O75874 whole entry) above, with R132H counted along it

[14] = Drug uptake in plasma of athymic BALB/c nude mouse xenografted with human HT1080 cells at 50 to 150 mg/kg, po administered as a single dose via gavage measured upto 24 hrs post dosing by LC-MS/MS analysis; type: ADME, organism-based; conditions: in vivo
Procedure, shortened: (§3)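 Female athymic nude mice carrying subcutaneous right-flank HT1080 xenografts (5 × 10^6 cells in PBS/Matrigel 1:1). Compound given by oral gavage as a suspension in 0.5% MC + 0.5% Tween 80 in water, 10 ml/kg. Blood taken by orbital sinus bleed; brain and tumour collected at 2, 6, 12 and 24 h, homogenized in PBS. Samples acetonitrile-precipitated with dexamethasone internal standard and measured by LC/MS/MS.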

HT-1080 = test: In vivo inhibition of IDH1 R132C mutant in human HT1080 cells xenografted in athymic BALB/c nude mouse assessed as reduction in 2-HG level in tumor tissue at 50 mg/kg, po administered as a single dose via gavage measured upto 24 hrs post dosing by LC-MS/MS analysis; type: functional, organism-based
Procedure, shortened: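 HT1080 subcutaneous xenografts in female athymic nude mice, randomized block design, 12 mice per group. Oral gavage of suspension (0.5% MC + 0.5% Tween 80 in water, 10 ml/kg). Tumours collected at 2, 6, 12 and 24 h and frozen in liquid nitrogen. 2-HG measured by LC/MS/MS; percent inhibition taken relative to vehicle-treated mice, reported as mean ± SEM.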

[15] = Drug uptake in brain of athymic BALB/c nude mouse xenografted with human HT1080 cells at 50 to 150 mg/kg, po administered as a single dose via gavage measured upto 24 hrs post dosing by LC-MS/MS analysis; type: ADME, organism-based; conditions: in vivo; procedure, shortened: as §3
[16] = Drug uptake in tumor of athymic BALB/c nude mouse xenografted with human HT1080 cells at 50 to 150 mg/kg, po administered as a single dose via gavage measured upto 24 hrs post dosing by LC-MS/MS analysis; type: ADME, organism-based, Neoplasm; conditions: in vivo; procedure, shortened: as §3

COc1ccc2c(c1)OCc1c([C@H](C)Nc3nccc(N4C(=O)OC[C@@H]4[C@H](C)F)n3)ncn1-2 showed a pIC50 [1] of 6.81 and a pIC50 [2] of 7.21.

Work on C[C@H](Nc1nccc(N2C(=O)OC[C@@H]2[C@H](C)F)n1)c1ncn2c1CSc1cc(C(F)(F)F)ccc1-2 yielded a pIC50 [1] of 7.62 and a pIC50 [2] of 7.62.

Molecule CC(C)[C@H]1COC(=O)N1c1ccnc(N[C@@H](C)c2ncn3c2CCc2cc(C(F)(F)F)ccc2-3)n1 has a pIC50 [1] of 8.03, a pIC50 [2] of 9.00 and a pIC50 [3] of 7.90. It also gave a clearance [4] of 109 mL/min/kg, a Vd [5] of 3 L/kg and a half-life [6] of 0.5 h. For the same molecule, the AUC at 24 h [7] was 0.312 µM·h, the Cmax [8] was 730 nM and the half-life [9] was 2 h. For the same molecule, the AUC at 24 h [10] was 1.65 µM·h and the bioavailability [11] was 109%.

For C[C@H](Nc1nccc(N2C(=O)OC[C@@H]2[C@H](C)F)n1)c1ncn2c1CCc1ccc(C(F)(F)F)cc1-2, the pIC50 [1] was 8.10 and the pIC50 [2] was 7.74.

C[C@H](Nc1nccc(N2C(=O)OC3(COC3)[C@@H]2c2ccccc2)n1)c1ncn2c1CCc1cc(C(F)(F)F)ccc1-2 showed a pIC50 [1] of 8.01 and a pIC50 [2] of 7.47.

Work on C[C@H](Nc1nccc(N2C(=O)OC[C@@H]2[C@H](C)F)n1)c1ncn2c1sc1cc(C(F)(F)F)ccc12 yielded a pIC50 [1] of 7.76 and a pIC50 [2] of 7.72.

CC(C)[C@@H]1N(c2ccnc(N[C@@H](C)c3ncn4c3CCc3cc(C(F)(F)F)ccc3-4)n2)C(=O)OC1(C)C showed a pIC50 [1] of 7.73 and a pIC50 [2] of 7.29.

Work on Cc1ccc2c(c1)CCc1c([C@H](C)Nc3nccc(N4C(=O)OC[C@@H]4[C@H](C)F)n3)ncn1-2 yielded a pIC50 [1] of 7.79 and a pIC50 [2] of 7.37.

C[C@H](Nc1nccc(N2C(=O)OC[C@@H]2[C@H](C)F)n1)c1ncn2c1CCc1c(Cl)cccc1-2 gave a pIC50 [1] of 7.09 and a pIC50 [2] of 7.62.

For C[C@H](Nc1nccc(N2C(=O)OC[C@@H]2[C@H](C)F)n1)c1ncn2c1CCc1cc(C(F)(F)F)ccc1-2, the pIC50 [12] was 5.18, the pIC50 [1] was 8.09 and the pIC50 [2] was 8.40. For the same molecule, the pIC50 [3] was 7.80, the inhibition [13] was “Active” and the clearance [4] was 23 mL/min/kg. For the same molecule, the Vd [5] was 2.3 L/kg, the half-life [6] was 1.5 h and the AUC at 24 h [7] was 1.44 µM·h. The Cmax [8] was 1690 nM, the half-life [9] was 2.5 h and the AUC at 24 h [10] was 11 µM·h. For the same molecule, the bioavailability [11] was 150%, the Drug uptake [14] was “Active” and the inhibition (HT-1080) was “Active”. The Drug uptake [15] was “Active” and the Drug uptake [16] was “Active”.

Work on C[C@H](Nc1nccc(N2C(=O)OC[C@@H]2c2ccccc2)n1)c1ncn2c1CCc1cc(C(F)(F)F)ccc1-2 yielded a pIC50 [1] of 7.85 and a pIC50 [2] of 7.81.

In the case of C[C@H](Nc1nccc(N2C(=O)OC[C@@H]2[C@H](C)F)n1)c1ncn2c1CCc1cc(F)ccc1-2, the pIC50 [1] was 7.35 and the pIC50 [2] was 7.32.

Work on C[C@H](Nc1nccc(N2C(=O)OC[C@@H]2[C@H](C)F)n1)c1ncn2c1COc1cc(Cl)ccc1-2 yielded a pIC50 [12] of 5.15, a pIC50 [1] of 7.84 and a pIC50 [2] of 8.66. It also gave a pIC50 [3] of 7.22, a clearance [4] of 39 mL/min/kg and a Vd [5] of 2.3 L/kg. For the same molecule, the half-life [6] was 1 h, the AUC at 24 h [7] was 0.917 µM·h and the Cmax [8] was 1210 nM. For the same molecule, the half-life [9] was 2.4 h, the AUC at 24 h [10] was 5.01 µM·h and the bioavailability [11] was 109%.

Reference: ChEMBL document CHEMBL4406857, “Discovery of new small molecule inhibitors targeting isocitrate dehydrogenase 1 (IDH1) with blood-brain barrier penetration” (Eur J Med Chem, 2019)
